From ChEMBL document CHEMBL4368901 (J Med Chem, 2019)
Active and inactive are the calls of the source. No cut-off for these calls is given here.

Key:
[1] = Inhibition of GDH (unknown origin) using NADP+ and glutamate as substrate preincubated for 0.5 hrs followed by substrate addition and measured after 1 hr by EZMTT reagent-based UV-Vis absorbance assay; set-up: species or system Homo sapiens
A549 [2] = assay: Antiproliferative activity against human A549 cells after 5 days by EZMTT reagent-based assay relative to control; format: functional
H22 [3] = assay: Antiproliferative activity against mouse H22 cells after 5 days by EZMTT reagent-based assay; format: functional, cell-based; conditions: H22, 120 h
H22 [4] = assay: Antiproliferative activity against mouse H22 cells after 5 days by EZMTT reagent-based assay relative to control; format: functional
CAKI-1 [5] = assay: Antiproliferative activity against human Caki1 cells after 5 days by EZMTT reagent-based assay relative to control; format: functional
HCT-116 [6] = assay: Antiproliferative activity against human HCT116 cells after 5 days by EZMTT reagent-based assay; format: functional, cell-based; conditions: HCT-116, 120 h
HCT-116 [7] = assay: Antiproliferative activity against human HCT116 cells after 5 days by EZMTT reagent-based assay relative to control; format: functional
A549 [8] = assay: Induction of ROS generation in human A549 cells at 10 uM after 12 hrs by DCFH-DA staining-based fluorescence microscopic analysis; format: functional, cell-based
How it was run: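 A549 cells were seeded at 10000 per well and exposed to compound at 0, 3 or 10 µM for 12 h. ROSUP at 100 µg/ml served as the positive control, alongside untreated cells. ROS was then assessed.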

HCT-116 [9] = assay: Antitumor activity against human HCT116 cells xenografted in nude mouse assessed reduction in tumor size at 10 mg/kg, sc administered for 14 consecutive days; format: functional, organism-based
How it was run: (§1)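 HCT116 xenografts in young SPF nude mice, n=6 per group. Compound given at 10 mg/kg subcutaneously, […]; the control group received N.S. End-point tumour weight, tumour growth and body weight were recorded. End-point tumours were H&E stained to assess tissue damage. Weights were compared by unpaired t test.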

HCT-116 [10] = assay: Antitumor activity against human HCT116 cells xenografted in nude mouse assessed reduction in tumor weight at 10 mg/kg, sc administered for 14 consecutive days; format: functional, organism-based; how it was run: as §1
HCT-116 [11] = assay: Antitumor activity against human HCT116 cells xenografted in nude mouse assessed induction of tumor necrosis at 10 mg/kg, […] by hematoxylin and eosin staining-based assay; format: functional, organism-based
H22 [12] = assay: Antitumor activity against mouse H22 cells transplanted in ICR mouse assessed as reduction in tumor weight at 10 mg/kg, sc administered once daily for 10 consecutive days relative to control; format: functional
How it was run: (§2)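 H22 liver cancer model in young SPF ICR mice, n=10 per group. Compound given subcutaneously once daily at 10 mg/kg, 10 injections; the control group received N.S. End-point tumour size and weight, body weight and survival were recorded. Treated groups were compared with control by unpaired t test.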

[13] = Metabolic stability in ICR mouse blood after 2 hrs by HPLC analysis; format: ADME, tissue-based
How it was run: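 Compound was incubated in blood for 2 h and its remaining concentration was quantified by HPLC.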

[14] = Metabolic stability in mouse liver microsomes at 50 uM after 4 hrs in presence of NADPH by HPLC analysis; format: ADME, Microsome; conditions: read-out: Stability
How it was run: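 Compound was incubated with mouse liver microsomes for 4 h, with coumarin as the control. The remaining level was quantified by HPLC using UV absorbance at 254 nm.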

[15] = Retention time of compound in mouse liver microsomes at 50 uM by LC-MS/MS analysis; format: ADME, Microsome
H22 [16] = assay: Antitumor activity against mouse H22 cells transplanted in ICR mouse assessed as reduction in tumor size at 10 mg/kg, sc administered once daily for 10 consecutive days relative to control; format: functional, organism-based; how it was run: as §2
[17] = Drug metabolism mouse liver microsomes assessed as metabolite formation due to loss of terminal pyridine and oxygen at 50 uM by LC-MS/MS analysis; format: ADME, Microsome
A549 [18] = assay: Antiproliferative activity against human A549 cells after 5 days by EZMTT reagent-based assay; format: functional, cell-based; conditions: A549, 120 h
CAKI-1 [19] = assay: Antiproliferative activity against human Caki1 cells after 5 days by EZMTT reagent-based assay; format: functional, cell-based; conditions: CAKI-1, 120 h
HCT-116 [20] = assay: Antitumor activity against human HCT116 cells xenografted in nude mouse assessed reduction in tumor weight at 10 mg/kg, […] relative to control; format: functional; set-up: scale not given: the % may be the effect or the level left
H22 [21] = assay: Antitumor activity against mouse H22 cells transplanted in ICR mouse assessed as increase in mouse survival at 10 mg/kg, sc administered once daily for 10 consecutive days relative to control; format: functional, organism-based
[22] = Drug level in tumor of mouse H22 cells transplanted ICR mouse at 10 mg/kg, sc administered once daily for 10 consecutive days by HPLC analysis; format: ADME, organism-based, Neoplasm; conditions: in vivo
How it was run: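 Compound accumulation was measured in end-point tumours from H22-bearing ICR mice after once-daily subcutaneous 10 mg/kg dosing, 10 injections. Tumour content was analysed by HPLC.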

O=C(Cc1cccc(OC(F)(F)F)c1)Nc1ccc(CCCCc2nnc(NC(=O)Cc3ccccn3)s2)nn1
IC50 [1]: > 13000 nM
Imax (A549 [2]): 82%
IC50 (H22 [3]): > 10000 nM
Imax (H22 [4]): 44%
Imax (CAKI-1 [5]): 88%
IC50 (HCT-116 [6]): 28 nM
Imax (HCT-116 [7]): 90%
Activity (A549 [8]): Active
Activity (HCT-116 [9]): Active
Activity (HCT-116 [10]): Active
Activity (HCT-116 [11]): Active
Activity (H22 [12]): Active
Stability [13]: Stable
remaining at 4 h, 50 µM [14]: 46%
Retention_time [15]: 7.97 min
Activity (H22 [16]): Active
Drug metabolism [17]: Metabolite_Detected

O=C(Cc1cccc(OC(F)(F)F)c1)Nc1ccc(CCCCc2nnc(NC(=O)Cc3ccccn3)[se]2)nn1
IC50 [1]: > 13000 nM
IC50 (A549 [18]): 17 nM
Imax (A549 [2]): 82%
IC50 (H22 [3]): 6780 nM
Imax (H22 [4]): 75%
IC50 (CAKI-1 [19]): 19 nM
Imax (CAKI-1 [5]): 89%
IC50 (HCT-116 [6]): 9 nM
Imax (HCT-116 [7]): 90%
Activity (A549 [8]): Active
Activity (HCT-116 [20]): 40%
Activity (HCT-116 [11]): Active
Activity (H22 [21]): Active
Drug uptake [22]: Active
Stability [13]: Stable
remaining at 4 h, 50 µM [14]: 50%
Retention_time [15]: 8.2 min
Activity (H22 [16]): Active
